Converted amounts (≈) assume the structure as drawn.
Tests used:
[1] = tested on: tubulin; assay: Tubulin polymerization assay; type: biochemical; settings: for Inhibition (%) of tubulin polymerisation: in vitro tubulin inhibition assay; for IC50: read-out: IC50 tubulin polymerisation; for IC50 / IC50 tubulin polymerisation: as printed in Table 2 and results text
Method in brief: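 Turbidimetric tubulin polymerization, using tubulin at 4 mg ml⁻¹. Test compound came from a 2 mM DMSO stock, diluted with water to final 0.1, 1, 10 and 100 μM. Polymerization was started by moving the reaction from 4 °C to a pre-warmed 37 °C plate. Absorbance at 340 nm was followed kinetically at 37 °C (0.5 cm pathlength). CA-4 served as reference.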

[2] = tested on: Michigan Cancer Foundation-7 breast cancer (MCF-7); assay: MTT antiproliferative assay, MCF-7; type: cell-based; settings: Homo sapiens, MCF7, read-out: Michigan cancer foundation-7 breast cancer (MCF-7) IC50
Method in brief: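 Human MCF-7 breast cancer cells were exposed to the test compound at 0.1, 1, 10 and 100 μM, with Taxol as positive reference. Viability was read by MTT and plotted as % cell viability against concentration (μM). IC50 is the concentration giving 50% growth inhibition relative to untreated control cells, taken from the dose–response curve.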

[3] = tested on: lung cell cancer adenocarcinoma (A549); assay: MTT antiproliferative assay, A549; type: cell-based; settings: Homo sapiens, A549, read-out: Lung cell cancer adenocarcinoma (A549) IC50
Method in brief: (§1)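 Colorimetric MTT viability readout, run in parallel on human Huh-7 hepatoma, A549 lung adenocarcinoma and MCF-7 breast cancer cells, and on MDCK canine kidney cells as the non-cancerous model. Test compound at four concentrations (0.1, 1, 10, 100 μM), with Taxol as the positive reference. % viability was plotted against concentration, and IC50 was derived as 50% growth inhibition relative to untreated control.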

[4] = tested on: human hepatoma (Huh-7); assay: MTT antiproliferative assay, Huh-7; type: cell-based; settings: Huh-7, read-out: Human hepatoma (Huh-7) IC50
Method in brief: as §1

[5] = tested on: (A549) cells; assay: Morphological assessment of A549 cells; type: cell-based, human; settings: 100 μM, 48 h, compared to untreated control
Method in brief: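 Living cells were examined by inverted light microscopy for morphology changes, after exposure to test compound. Comparators were an untreated control and a Taxol-treated positive control.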

[6] = tested on: mammary tumors; assay: In vivo DMBA-induced breast cancer model: tumor size and histopathology; design: species or system Wistar rats; settings: after treatment, 2 mg per kg per week
[7] = Body weight of tumor-bearing rats during treatment; type: in vivo, Wistar rats; settings: 2 mg per kg per week, day 0 to day 42

Row | IC50 [1] | IC50 [2] | IC50 [3] | IC50 [4] | IC50 tubulin polymerisation [1] | Structure (SMILES) | Inhibition (%) of tubulin polymerisation [1] | Morphological assessment of cells [5] | Histopathology of mammary gland (H&E): inflammatory cells infiltrates [6] | Effect on rats' body weights [7]
1 | 15.6 µM | 8.87 µM | 31.6 µM | 3.88 µM |  | COc1cc(/C=C2\CN(C(C)=O)CC3=C2OC(N)=C(C#N)C3c2ccc(O)c(OC)c2)ccc1O (stereo not shown) [3a, (E)-6-Acetyl-2-amino-3-cyano-8-(4-hydroxy-3-methoxybenzylidene)-4-(4-hydroxy-3-methoxyphenyl)-5,6,7,8-tetrahydro-4H-pyrano[3,2-c]pyridine] | 79% |  |  | 
2 | 4.03 µM | 6.13 µM | 15.5 µM | 6.54 µM | 4.03 µg/mL (≈ 8 µM) | CCOc1cc(/C=C2\CN(C(C)=O)CC3=C2OC(N)=C(C#N)C3c2ccc(O)c(OCC)c2)ccc1O (stereo not shown) [3b, (E)-6-Acetyl-2-amino-3-cyano-4-(3-ethoxy-4-hydroxy-phenyl)-8-(3-ethoxy-4-hydroxy-benzylidene)-5,6,7,8-tetrahydro-4H-pyrano[3,2-c]pyridine] | 81% | apparent cell toxicity | intensity of inflammatory cells infiltrates decreased | did not have a significant effect
3 |  | 6.38 µM | 61.2 µM | 17.7 µM |  | CC(=O)N1CC2=C(OC(N)=C(C#N)C2c2ccc(Cl)cc2)/C(=C/c2ccc(Cl)cc2)C1 (stereo not shown) [3c, (E)-6-Acetyl-2-amino-3-cyano-8-(4-chlorobenzylidene)-4-(4-chlorophenyl)-5,6,7,8-tetrahydro-4H-pyrano[3,2-c]pyridine] |  |  |  | 
4 |  |  |  | 20.7 µM |  | CC(=O)N1CC2=C(OC(N)=C(C#N)C2/C=C/c2ccccc2)/C(=C/C=C/c2ccccc2)C1 (stereo not shown) [3d, (E)-6-Acetyl-2-amino-3-cyano-8-((E)-3-phenylallylidene)-4-((E)-styryl)-5,6,7,8-tetrahydro-4H-pyrano[3,2-c]pyridine] |  |  |  | 
5 |  | 8.01 µM | 46.9 µM | 2.48 µM |  | COc1cc(/C=C2\CN(C(C)=O)CC3=C2NC(=S)NC3c2ccc(O)c(OC)c2)ccc1O (stereo not shown) [4a, (E)-6-Acetyl-8-(4-hydroxy-3-methoxybenzylidene)-4-(4-hydroxy-3-methoxyphenyl)-1,3,4,5,7,8-hexahydro-2H-pyrido[4,3-d]pyrimidin-2-thione] |  |  |  | 
6 |  | 16 µM | 42.3 µM | 7.27 µM |  | CCOc1cc(/C=C2\CN(C(C)=O)CC3=C2NC(=S)NC3c2ccc(O)c(OCC)c2)ccc1O (stereo not shown) [4b, (E)-6-Acetyl-8-(3-ethoxy-4-hydroxybenzylidene)-4-(3-ethoxy-4-hydroxyphenyl)-1,3,4,5,7,8-hexahydro-2H-pyrido[4,3-d]pyrimidin-2-thione] |  |  |  | 
7 | 6.06 µM | 5.27 µM | 20.3 µM | 5.47 µM |  | COc1cc(/C=C2\CN(C(C)=O)CC3C2=NN(c2ccccc2)C3c2ccc(O)c(OC)c2)ccc1O (stereo not shown) [5a, (E)-5-Acetyl-7-(4-hydroxy-3-methoxybenzylidene)-3-(4-hydroxy-3-methoxyphenyl)-2-phenyl-2,3,3a,4,6,7-hexahydro-5H-pyrazolo[4,3-c]pyridine] | 76% |  |  | 
8 | 12.6 µM | 9.04 µM | 15.2 µM | 2.23 µM |  | CCOc1cc(/C=C2\CN(C(C)=O)CC3C2=NN(c2ccccc2)C3c2ccc(O)c(OCC)c2)ccc1O (stereo not shown) [5b, (E)-5-Acetyl-7-(3-ethoxy-4-hydroxybenzylidene)-3-(3-ethoxy-4-hydroxyphenyl)-2-phenyl-2,3,3a,4,6,7-hexahydro-5H-pyrazolo[4,3-c]pyridine] | 70% |  |  | 
10 |  | 12.3 µM | 38.1 µM | 6.68 µM |  | CC(=O)O[C@H]1C(=O)[C@@]2(C)[C@H]([C@H](OC(=O)c3ccccc3)[C@]3(O)C[C@H](OC(=O)[C@H](O)[C@@H](NC(=O)c4ccccc4)c4ccccc4)C(C)=C1C3(C)C)[C@]1(OC(C)=O)CO[C@@H]1C[C@@H]2O [Taxol, reference compound] |  | apparent cell toxicity | intensity of inflammatory cells infiltrates decreased | did not have a significant effect

Source: article PMC10206482 (RSC Advances, 2023)
